# What was measured:
# [1] = molecular target: T1, Casein kinase II (Homo sapiens) (UniProt P67870+P68400+P19784); assay: Inhibition of Casein kinase 2 at 10 uM; format: protein-complex assay
# [2] = molecular target: Cyclin-dependent kinase 1 (Homo sapiens) (UniProt P06493); assay: Inhibition of Cyclin dependent kinase 1 at 10 uM
# In short: (§1)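 Run under conditions optimized for each kinase, with ATP near the enzyme's Km: CDK1 7.5 μM, PKA 50 μM.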
# [3] = molecular target: Insulin receptor (Homo sapiens) (UniProt P06213); assay: Inhibition of Insulin receptor at 10 uM
# [4] = molecular target: Vascular endothelial growth factor receptor 2 (Homo sapiens) (UniProt P35968); assay: Inhibition of Kinase insert domain receptor (VEGFR2) at 10 uM
# Vascular endothelial growth factor receptor 2 (Homo sapiens), sequence (P35968 whole entry, the tested form may be a part): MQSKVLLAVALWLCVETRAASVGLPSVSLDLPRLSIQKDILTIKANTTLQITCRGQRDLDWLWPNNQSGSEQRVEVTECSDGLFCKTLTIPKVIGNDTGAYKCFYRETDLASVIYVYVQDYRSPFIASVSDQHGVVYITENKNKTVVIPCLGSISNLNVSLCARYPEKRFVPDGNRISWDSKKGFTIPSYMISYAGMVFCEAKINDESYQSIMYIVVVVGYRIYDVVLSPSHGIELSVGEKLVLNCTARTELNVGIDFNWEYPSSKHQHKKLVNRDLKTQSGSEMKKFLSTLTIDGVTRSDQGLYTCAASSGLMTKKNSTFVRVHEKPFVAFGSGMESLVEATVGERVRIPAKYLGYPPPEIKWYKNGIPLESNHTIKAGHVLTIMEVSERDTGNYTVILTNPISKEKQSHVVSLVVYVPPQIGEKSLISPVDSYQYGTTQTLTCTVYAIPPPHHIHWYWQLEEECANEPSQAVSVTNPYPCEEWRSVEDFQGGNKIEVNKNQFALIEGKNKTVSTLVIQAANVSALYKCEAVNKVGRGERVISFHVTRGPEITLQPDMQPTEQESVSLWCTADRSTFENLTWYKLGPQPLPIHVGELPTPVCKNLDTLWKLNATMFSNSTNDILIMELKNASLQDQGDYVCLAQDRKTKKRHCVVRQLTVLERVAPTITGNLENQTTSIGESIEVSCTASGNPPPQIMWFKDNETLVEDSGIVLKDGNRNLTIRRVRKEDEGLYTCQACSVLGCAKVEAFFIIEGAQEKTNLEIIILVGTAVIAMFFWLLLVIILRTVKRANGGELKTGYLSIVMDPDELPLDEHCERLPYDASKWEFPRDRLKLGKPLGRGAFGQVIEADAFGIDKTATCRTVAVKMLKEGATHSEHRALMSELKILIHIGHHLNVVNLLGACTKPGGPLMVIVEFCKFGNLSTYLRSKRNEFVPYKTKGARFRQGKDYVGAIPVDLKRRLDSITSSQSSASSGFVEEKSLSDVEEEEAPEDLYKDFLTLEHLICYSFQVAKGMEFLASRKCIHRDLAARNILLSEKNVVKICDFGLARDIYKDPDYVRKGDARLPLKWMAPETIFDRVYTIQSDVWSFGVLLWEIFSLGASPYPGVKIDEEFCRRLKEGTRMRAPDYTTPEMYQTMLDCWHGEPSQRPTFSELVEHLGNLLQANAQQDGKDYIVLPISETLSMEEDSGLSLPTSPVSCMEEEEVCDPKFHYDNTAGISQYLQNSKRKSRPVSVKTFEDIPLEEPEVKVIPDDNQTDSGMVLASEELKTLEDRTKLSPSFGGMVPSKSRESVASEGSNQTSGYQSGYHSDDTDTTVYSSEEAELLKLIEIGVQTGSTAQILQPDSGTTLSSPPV
# In short: (§2)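 Filter-binding assay with recombinant GST-fused kinase domains expressed in baculovirus and purified over glutathione sepharose. [33P]-ATP was the phosphate donor and polyGluTyr (4:1) the acceptor. ATP was near Km: KDR, Flt-1, FGFR-1, Tek 8.0 μM; PDGFR-β, c-Kit, c-Met 1.0 μM; c-abl 5 μM; Her-1, Her-2 2.0 μM; c-Src 20 μM; IGF-1R 30 μM.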
# [5] = molecular target: 3-phosphoinositide-dependent protein kinase 1 (Homo sapiens) (UniProt O15530); assay: Inhibition of Phosphatidylinositol-trisphosphate-dependent kinase 1 at 10 uM
# [6] = molecular target: Platelet-derived growth factor receptor beta (Homo sapiens) (UniProt P09619); assay: Inhibition of Platelet derived growth factor receptor beta at 10 uM; in short: as §2
# [7] = molecular target: cAMP-dependent protein kinase (PKA) (Homo sapiens) (UniProt P22694+P17612+P22612); assay: Inhibition of Protein kinase A at 10 uM; format: protein assay; in short: as §1
# [8] = molecular target: Serine/threonine-protein kinase AKT (Homo sapiens) (UniProt P31751+Q9Y243+P31749); assay: Inhibition of Protein kinase B at 10 uM; format: protein assay
# [9] = molecular target: Epidermal growth factor receptor (Homo sapiens) (UniProt P00533); assay: Inhibition of protein kinase HER-1 at 10 uM; in short: as §2
# [10] = molecular target: Receptor tyrosine-protein kinase erbB-2 (Homo sapiens) (UniProt P04626); assay: Inhibition of protein kinase HER-2 at 10 uM; in short: as §2
# [11] = molecular target: Mast/stem cell growth factor receptor Kit (Homo sapiens) (UniProt P10721); assay: Inhibition of Protein kinase Kit at 10 uM; in short: as §2
# Mast/stem cell growth factor receptor Kit (Homo sapiens), sequence (P10721 whole entry): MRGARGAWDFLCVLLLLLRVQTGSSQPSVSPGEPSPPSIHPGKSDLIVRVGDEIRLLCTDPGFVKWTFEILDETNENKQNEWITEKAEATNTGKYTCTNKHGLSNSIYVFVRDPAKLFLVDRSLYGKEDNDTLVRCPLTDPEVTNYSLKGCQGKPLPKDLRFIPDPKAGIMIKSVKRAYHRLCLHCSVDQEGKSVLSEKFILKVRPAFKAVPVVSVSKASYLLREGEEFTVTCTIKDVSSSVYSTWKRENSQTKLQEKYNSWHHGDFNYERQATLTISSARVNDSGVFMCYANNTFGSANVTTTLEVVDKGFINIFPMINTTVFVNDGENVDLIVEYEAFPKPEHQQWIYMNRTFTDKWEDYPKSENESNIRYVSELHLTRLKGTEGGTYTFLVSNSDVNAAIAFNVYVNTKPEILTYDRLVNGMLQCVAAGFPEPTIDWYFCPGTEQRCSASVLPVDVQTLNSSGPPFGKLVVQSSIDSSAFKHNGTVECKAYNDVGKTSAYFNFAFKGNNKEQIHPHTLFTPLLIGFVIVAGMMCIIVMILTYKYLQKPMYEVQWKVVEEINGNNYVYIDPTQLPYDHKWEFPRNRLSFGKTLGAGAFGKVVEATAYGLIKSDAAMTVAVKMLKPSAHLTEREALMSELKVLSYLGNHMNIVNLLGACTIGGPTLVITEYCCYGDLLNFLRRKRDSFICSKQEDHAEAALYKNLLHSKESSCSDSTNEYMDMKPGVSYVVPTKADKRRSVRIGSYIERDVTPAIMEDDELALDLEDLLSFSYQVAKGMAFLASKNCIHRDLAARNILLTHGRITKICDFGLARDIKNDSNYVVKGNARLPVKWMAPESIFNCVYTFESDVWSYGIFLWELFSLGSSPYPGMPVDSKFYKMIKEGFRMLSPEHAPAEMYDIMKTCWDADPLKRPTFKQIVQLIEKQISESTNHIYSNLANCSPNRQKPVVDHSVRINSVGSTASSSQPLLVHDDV
# [12] = molecular target: Hepatocyte growth factor receptor (Homo sapiens) (UniProt P08581); assay: Inhibition of Protein kinase Met at 10 uM; in short: as §2
# Hepatocyte growth factor receptor (Homo sapiens), sequence (P08581 whole entry): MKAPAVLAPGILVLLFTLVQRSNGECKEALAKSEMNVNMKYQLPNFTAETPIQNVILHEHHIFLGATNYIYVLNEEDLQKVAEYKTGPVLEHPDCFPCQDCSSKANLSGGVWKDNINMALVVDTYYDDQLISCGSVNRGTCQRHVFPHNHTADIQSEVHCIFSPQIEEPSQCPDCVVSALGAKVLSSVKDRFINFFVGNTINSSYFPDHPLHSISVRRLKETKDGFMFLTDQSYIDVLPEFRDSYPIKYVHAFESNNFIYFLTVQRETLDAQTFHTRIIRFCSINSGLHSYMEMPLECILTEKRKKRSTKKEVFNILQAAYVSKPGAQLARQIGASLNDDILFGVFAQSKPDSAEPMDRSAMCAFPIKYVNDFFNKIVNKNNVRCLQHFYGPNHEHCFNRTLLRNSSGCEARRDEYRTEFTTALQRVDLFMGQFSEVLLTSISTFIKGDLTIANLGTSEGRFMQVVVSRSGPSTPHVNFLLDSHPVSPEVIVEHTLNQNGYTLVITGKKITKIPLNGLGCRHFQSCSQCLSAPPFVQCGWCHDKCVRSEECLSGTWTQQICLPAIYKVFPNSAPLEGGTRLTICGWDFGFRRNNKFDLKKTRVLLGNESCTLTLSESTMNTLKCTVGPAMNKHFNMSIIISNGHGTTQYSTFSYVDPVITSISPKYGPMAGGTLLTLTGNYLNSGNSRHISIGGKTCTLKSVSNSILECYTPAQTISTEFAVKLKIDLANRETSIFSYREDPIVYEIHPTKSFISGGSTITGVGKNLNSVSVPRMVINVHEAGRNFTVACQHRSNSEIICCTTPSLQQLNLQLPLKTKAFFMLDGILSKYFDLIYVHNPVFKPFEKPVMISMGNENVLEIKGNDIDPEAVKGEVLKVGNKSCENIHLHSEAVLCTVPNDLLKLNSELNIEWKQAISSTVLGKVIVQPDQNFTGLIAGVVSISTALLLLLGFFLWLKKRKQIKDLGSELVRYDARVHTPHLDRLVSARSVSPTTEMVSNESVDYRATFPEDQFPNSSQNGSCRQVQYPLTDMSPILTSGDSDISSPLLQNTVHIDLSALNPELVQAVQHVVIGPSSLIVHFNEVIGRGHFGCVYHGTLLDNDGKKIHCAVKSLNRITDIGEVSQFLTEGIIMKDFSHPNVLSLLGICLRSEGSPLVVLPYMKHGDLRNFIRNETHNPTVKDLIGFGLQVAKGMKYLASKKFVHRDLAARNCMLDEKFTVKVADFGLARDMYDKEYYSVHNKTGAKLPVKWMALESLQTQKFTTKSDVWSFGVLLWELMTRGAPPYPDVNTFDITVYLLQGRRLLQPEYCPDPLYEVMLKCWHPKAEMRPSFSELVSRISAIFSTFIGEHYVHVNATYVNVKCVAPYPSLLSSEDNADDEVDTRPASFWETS
# [13] = molecular target: Vascular endothelial growth factor receptor 1 (Homo sapiens) (UniProt P17948); assay: Inhibition of Protein kinase Flt-1 at 10 uM; in short: as §2
# [14] = molecular target: Receptor-type tyrosine-protein kinase FLT3 (Homo sapiens) (UniProt P36888); assay: Inhibition of Protein kinase Flt-3 at 10 uM
# [15] = molecular target: Proto-oncogene tyrosine-protein kinase Src (Homo sapiens) (UniProt P12931); assay: Inhibition of Protein kinase Src at 10 uM; in short: as §2
# Proto-oncogene tyrosine-protein kinase Src (Homo sapiens), sequence (P12931 2-536 limits assumed): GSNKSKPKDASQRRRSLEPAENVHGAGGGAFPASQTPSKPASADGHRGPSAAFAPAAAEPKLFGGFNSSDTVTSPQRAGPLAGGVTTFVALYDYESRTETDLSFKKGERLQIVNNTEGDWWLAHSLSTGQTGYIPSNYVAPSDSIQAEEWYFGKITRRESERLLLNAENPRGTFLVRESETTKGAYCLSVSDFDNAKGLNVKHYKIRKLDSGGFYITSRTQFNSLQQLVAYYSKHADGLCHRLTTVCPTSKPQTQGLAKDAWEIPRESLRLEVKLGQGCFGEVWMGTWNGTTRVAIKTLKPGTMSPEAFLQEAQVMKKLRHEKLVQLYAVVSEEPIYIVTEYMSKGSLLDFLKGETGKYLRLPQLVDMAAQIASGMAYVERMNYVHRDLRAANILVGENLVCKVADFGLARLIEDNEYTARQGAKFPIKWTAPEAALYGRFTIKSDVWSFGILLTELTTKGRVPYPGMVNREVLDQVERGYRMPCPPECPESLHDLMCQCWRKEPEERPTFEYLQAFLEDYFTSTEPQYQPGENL
# [16] = molecular target: Angiopoietin-1 receptor (Homo sapiens) (UniProt Q02763); assay: Inhibition of Protein kinase TEK at 10 uM; in short: as §2
# [17] = molecular target: Fibroblast growth factor receptor 1 (Homo sapiens) (UniProt P11362); assay: Inhibition of Protein kinase fibroblast growth factor receptor 1 at 10 uM; in short: as §2
# Fibroblast growth factor receptor 1 (Homo sapiens), sequence (P11362 22-822 limits assumed): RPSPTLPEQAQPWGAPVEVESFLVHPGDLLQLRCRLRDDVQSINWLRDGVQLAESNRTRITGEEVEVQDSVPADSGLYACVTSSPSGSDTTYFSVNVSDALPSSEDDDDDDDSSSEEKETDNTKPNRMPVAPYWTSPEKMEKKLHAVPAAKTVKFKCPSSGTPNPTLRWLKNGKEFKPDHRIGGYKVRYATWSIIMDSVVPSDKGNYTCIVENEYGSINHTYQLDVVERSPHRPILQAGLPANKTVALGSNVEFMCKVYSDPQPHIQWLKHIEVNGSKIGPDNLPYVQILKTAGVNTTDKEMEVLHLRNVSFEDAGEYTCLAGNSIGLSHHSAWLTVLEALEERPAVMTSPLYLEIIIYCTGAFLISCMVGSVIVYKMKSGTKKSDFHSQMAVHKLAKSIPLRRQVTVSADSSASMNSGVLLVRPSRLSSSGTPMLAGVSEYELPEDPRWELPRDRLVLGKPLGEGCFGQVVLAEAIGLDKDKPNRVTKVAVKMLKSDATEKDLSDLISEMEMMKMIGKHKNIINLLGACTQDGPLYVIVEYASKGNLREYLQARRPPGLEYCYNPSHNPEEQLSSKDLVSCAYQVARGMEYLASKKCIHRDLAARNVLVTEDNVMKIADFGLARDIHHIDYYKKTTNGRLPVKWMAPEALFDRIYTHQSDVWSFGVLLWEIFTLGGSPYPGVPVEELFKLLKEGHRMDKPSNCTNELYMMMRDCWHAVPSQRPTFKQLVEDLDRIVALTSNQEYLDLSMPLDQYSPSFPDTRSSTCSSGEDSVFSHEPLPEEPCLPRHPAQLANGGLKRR
# [18] = molecular target: Insulin-like growth factor 1 receptor (Homo sapiens) (UniProt P08069); assay: Inhibition of Type 1 insulin like growth factor receptor at 10 uM; in short: as §2
# [19] = molecular target: Tyrosine-protein kinase ABL1 (Homo sapiens) (UniProt P00519); assay: Inhibition of c-Abl tyrosine kinase at 10 uM; in short: as §2
# [20] = molecular target: T1, Casein kinase II (Homo sapiens)
# [21] = molecular target: RAF proto-oncogene serine/threonine-protein kinase (Homo sapiens) (UniProt P04049); conditions: 10 uM
# [22] = molecular target: Vascular endothelial growth factor receptor 3 (Homo sapiens) (UniProt P35916); conditions: 10 uM
structure (smiles),measurement,setting,value
O=C(O)Cc1c2ccccc2n2c1[nH]c(=O)c1ccccc12,inhibition,[1],97%
same,inhibition,[2],51%
same,inhibition,[3],23%
same,inhibition,[4],54%
same,inhibition,[5],9%
same,inhibition,[6],11%
same,inhibition,[7],51%
same,inhibition,[8],30%
same,inhibition,[9],12%
same,inhibition,[10],29%
same,inhibition,[11],31%
same,inhibition,[12],40%
same,inhibition,[13],21%
same,inhibition,[14],41%
same,inhibition,[15],0%
same,inhibition,[16],36%
same,inhibition,[17],32%
same,inhibition,[18],44%
same,inhibition,[19],25%
same,IC50,[20],0.08 µM
same,inhibition,[21],30%
same,inhibition,[22],30%
OCCc1c2ccccc2n2c1nc(O)c1ccccc12,inhibition,[1],48%
Cc1c2ccccc2n2c1nc(O)c1ccccc12,inhibition,[1],12%

# Reference: ChEMBL document CHEMBL1144893, “Discovery of a potent and selective protein kinase CK2 inhibitor by high-throughput docking” (J Med Chem, 2003)
